Measurements: ChEMBL document CHEMBL4371016, “Proline- and Arginine-Rich Peptides as Flexible Allosteric Modulators of Human Proteasome Activity” (J Med Chem, 2019)
Activity calls are given as the source filed them. The rule behind the calls is not given here. Residues, ends and D or L forms follow the SMILES beside them.

Columns and labels:
[1] = biological target: T1, Proteasome component C5 (Homo sapiens) (UniProt P20618); test: Negative allosteric modulation of SDS-activated human erythrocytes 20S proteasome caspase like activity at lower concentration using Z-LLE-AMC as substrate measured every 2 mins up to 60 mins by fluorescence assay
T1 sequence (whole entry): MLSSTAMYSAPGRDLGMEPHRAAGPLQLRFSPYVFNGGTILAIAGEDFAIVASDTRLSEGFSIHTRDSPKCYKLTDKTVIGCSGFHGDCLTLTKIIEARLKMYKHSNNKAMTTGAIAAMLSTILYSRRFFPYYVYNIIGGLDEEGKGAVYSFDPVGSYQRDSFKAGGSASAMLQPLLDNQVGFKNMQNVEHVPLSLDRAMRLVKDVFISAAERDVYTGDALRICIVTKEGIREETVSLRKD

[2] = biological target: T2, Proteasome Macropain subunit MB1 (Homo sapiens) (UniProt P28074); test: Positive allosteric modulation of latent human erythrocytes 20S proteasome chymotrypsin like activity up to 10 uM using LFP as substrate measured every 2 mins up to 60 mins by fluorescence assay
T2 sequence (whole entry): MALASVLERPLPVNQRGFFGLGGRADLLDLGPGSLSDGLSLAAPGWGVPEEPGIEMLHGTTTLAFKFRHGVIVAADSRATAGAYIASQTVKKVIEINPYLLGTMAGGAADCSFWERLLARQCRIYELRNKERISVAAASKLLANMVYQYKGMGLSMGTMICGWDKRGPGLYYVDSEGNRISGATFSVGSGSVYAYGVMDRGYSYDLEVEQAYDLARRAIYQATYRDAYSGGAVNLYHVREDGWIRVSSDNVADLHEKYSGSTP

[3] = biological target: T2, Proteasome Macropain subunit MB1 (Homo sapiens); test: Negative allosteric modulation of SDS-activated human erythrocytes 20S proteasome chymotrypsin like activity up to 10 uM using LFP as substrate measured every 2 mins up to 60 mins by fluorescence assay
[4] = biological target: Proteasome Macropain subunit (Homo sapiens) (UniProt P49721); test: Negative allosteric modulation of SDS-activated human erythrocytes 20S proteasome trypsin like activity at 10 uM using Boc-LRR-AMC as substrate measured every 2 mins up to 60 mins by fluorescence assay
[5] = biological target: T2, Proteasome Macropain subunit MB1 (Homo sapiens); test: Positive allosteric modulation of latent human erythrocytes 20S proteasome chymotrypsin like activity up to 10 uM using LFP as substrate measured every 2 mins up to 60 mins by fluorescence assay
[6] = biological target: T2, Proteasome Macropain subunit MB1 (Homo sapiens); test: Negative allosteric modulation of SDS-activated human erythrocytes 20S proteasome chymotrypsin like activity using Suc-LLVY-AMC as substrate measured every 2 mins up to 60 mins by fluorescence assay
Outline: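 1.4 nM CP (0.001 mg/mL) in 50 mM Tris-HCl pH 8.0, activated with 0.005% SDS where stated, otherwise latent. Suc-LLVY-AMC at 100 μM final. AMC fluorescence read every 2 min up to 60 min at 37 °C. Activity relative to DMSO-treated enzyme, from at least three independent replicates. Peptide stocks 10 mM in DMSO.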

Proteasome Macropain subunit (Homo sapiens), sequence (P49721 whole entry): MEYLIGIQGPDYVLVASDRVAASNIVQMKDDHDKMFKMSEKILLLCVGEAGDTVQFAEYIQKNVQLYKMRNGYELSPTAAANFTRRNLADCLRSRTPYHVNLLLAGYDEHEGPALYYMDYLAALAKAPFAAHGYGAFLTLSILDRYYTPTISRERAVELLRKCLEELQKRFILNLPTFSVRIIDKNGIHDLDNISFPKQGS

SMILES | Activity [1] | Activity [2] | Activity [3] | Activity [4] | Activity [5] | Activity [6]
CC(C)C[C@H](NC(=O)[C@H](Cc1ccc(O)cc1)NC(=O)[C@@H]1CCCN1C(=O)[C@@H]1CCCN1C(=O)[C@H](CCCNC(=N)N)NC(=O)[C@@H]1CCCN1C(=O)[C@H](CCCNC(=N)N)NC(=O)[C@H](CCCNC(=N)N)NC(=O)[C@@H](N)CCCNC(=N)N)C(=O)N1CCC[C@H]1C(=O)N[C@@H](CCCNC(=N)N)C(=O)N[C@@H](Cc1c[nH]c2ccccc12)C(=O)NCC(N)=O (H-RRRPRPPYLPRWG-NH2) | Active | inactive | Active | Active | inactive | 
CC(C)C[C@H](NC(=O)[C@H](Cc1ccc(O)cc1)NC(=O)[C@H](CCCNC(=N)N)NC(=O)[C@H](CCCNC(=N)N)NC(=O)[C@@H](N)CCCNC(=N)N)C(=O)N1CCC[C@H]1C(=O)N[C@@H](CCCNC(=N)N)C(=O)N[C@@H](Cc1c[nH]c2ccccc12)C(=O)NCC(=O)O (H-RRRYLPRWG-OH) | Active | inactive | Active | Active | inactive | Dose-dependent effect
CC(C)C[C@H](NC(=O)[C@H](Cc1ccc(O)cc1)NC(=O)[C@@H]1CCCN1C(=O)[C@@H]1CCCN1C(=O)[C@@H]1CCCN1C(=O)[C@@H]1CCCN1C(=O)[C@H](CCCNC(=N)N)NC(=O)[C@H](CCCNC(=N)N)NC(=O)[C@@H](N)CCCNC(=N)N)C(=O)N1CCC[C@H]1C(=O)N[C@@H](CCCNC(=N)N)C(=O)N[C@@H](Cc1c[nH]c2ccccc12)C(=O)NCC(=O)O (H-RRRPPPPYLPRWG-OH) |  |  | Active |  | inactive | 
N=C(N)NCCC[C@H](NC(=O)[C@H](CCCNC(=N)N)NC(=O)[C@@H](N)CCCNC(=N)N)C(=O)N[C@@H](Cc1ccc(O)cc1)C(=O)N1CCC[C@H]1C(=O)N[C@@H](CCCNC(=N)N)C(=O)N[C@@H](Cc1c[nH]c2ccccc12)C(=O)NCC(=O)O (H-RRRYPRWG-OH) | Active | inactive | Active | Active | inactive | 
